Reference: ChEMBL document CHEMBL1687919, “Design, synthesis, and structure-activity relationship of Trypanosoma brucei leucyl-tRNA synthetase inhibitors as antitrypanosomal agents” (J Med Chem, 2011)

What was measured:
[1] = Inhibition of Trypanosoma brucei TREU927 Leucyl-tRNA Synthetase expressed in Escherichia coli BL21 (DE3)-RIPL using [14C]Leu by scintillation counting
How it was run: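 Compound preincubated 20 min at 37 °C without ATP, then started with 4 mM ATP. After 15 min, TCA-precipitated on filters. Nine-point IC50 curves, sigmoidal fit, reference inhibitor per batch.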

L929 = test: Cytotoxicity against mouse L929 cells after 72 hrs; format: cell-based; conditions: L929, 72 h
How it was run: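 Fibroblasts grown in D-MEM with 10% FBS and pen/strep, kept subconfluent. Seeded from 1 × 10^4/mL suspension, attached overnight, medium replaced, serially diluted compound added from DMSO. Exposure 72 h at 37 °C, 5% CO2. Resazurin added for 3-4 h more, fluorescence read at ex 544/em 590 nm.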

[2] = system: Trypanosoma brucei brucei; test: Antitrypanosomal activity against bloodstream-form Trypanosoma brucei brucei 427 after 72 hrs; format: functional, organism-based; conditions: Trypanosoma brucei, 427, 72 h
How it was run: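 HMI-9 with 10% FBS, 10% Serum Plus and pen/strep; log-phase parasites at final 1.0 × 10^5/mL, 0.4% DMSO. Serially diluted compound, 72 h at 37 °C, 5% CO2, then resazurin for 2-4 h more. Fluorescence read at ex 544/em 590 nm. Triplicates averaged, IC50 from sigmoidal dose-response fit; suramin and pentamidine as positive controls.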

Row | IC50 [2] [µM] | SMILES | IC50 [1] [µM] | IC50 (L929) [µg/mL]
1 | – | O=C1c2ccccc2C(=O)N1CCCOc1ccc2c(c1)B(O)OC2 | > 100 | –
2 | – | CCOC(=O)/C=C/c1cccc2c1B(O)OC2 | > 1000 | –
3 | – | CCOC(=O)CCc1cccc2c1B(O)OC2 | > 1000 | –
4 | – | OCCCc1cccc2c1B(O)OC2 | 541 | –
5 | – | O=C(/C=C/c1cccc2c1B(O)OC2)c1ccccc1 | 412 | –
6 | – | CCOC(=O)/C=C/c1ccc2c(c1)B(O)OC2 | 578 | –
7 | – | CCOC(=O)CCc1ccc2c(c1)B(O)OC2 | 16.7 | –
8 | – | OCCCc1ccc2c(c1)B(O)OC2 | 688 | –
9 | – | O=C(/C=C/c1ccc2c(c1)B(O)OC2)c1ccccc1 | 209 | –
10 | – | OB1OCc2ccc(O)cc21 | 30.9 | –
11 | – | OB1OCc2ccc(OCc3ccccc3)cc21 | 30.6 | –
12 | – | OB1OCc2ccc(OCc3ccccc3F)cc21 | 25.6 | –
13 | – | OB1OCc2ccc(Oc3ccc4ccccc4n3)cc21 | 63 | –
14 | – | OB1OCc2ccc(OCc3ccccn3)cc21 | > 100 | –
15 | – | OB1OCc2ccc(OCC3CCCCC3)cc21 | > 100 | –
16 | – | COC(COc1ccc2c(c1)B(O)OC2)OC | 71.3 | –
17 | – | O=C(O)COc1ccc2c(c1)B(O)OC2 | > 100 | –
18 | – | O=CCOc1ccc2c(c1)B(O)OC2 | > 100 | –
19 | – | CC(C)(C)OC(=O)NCCOc1ccc2c(c1)B(O)OC2 | > 100 | –
20 | – | CCOc1ccc2c(c1)B(O)OC2 | 13 | –
21 | – | CCCOc1ccc2c(c1)B(O)OC2 | 30.9 | –
22 | – | CC(C)Oc1ccc2c(c1)B(O)OC2 | 15.8 | –
23 | – | CCCCOc1ccc2c(c1)B(O)OC2 | 54.3 | –
24 | – | COCCOc1ccc2c(c1)B(O)OC2 | > 100 | –
25 | 0.72 | CCOC(=O)COc1ccc2c(c1)B(O)OC2 | 3.5 | > 10

Row | IC50 [2] [µM] | SMILES | IC50 [1] [µM] | IC50 (L929) [µg/mL]
26 | – | O=C(Nc1ccccc1)Oc1ccc2c(c1)B(O)OC2 | 43.1 | –
27 | – | O=C(NC1CCCCC1)Oc1ccc2c(c1)B(O)OC2 | 32.3 | –
28 | 1.22 | COC(=O)COc1ccc2c(c1)B(O)OC2 | 3.6 | > 10
29 | 2.61 | CC(C)(C)OC(=O)COc1ccc2c(c1)B(O)OC2 | 7.4 | > 10
30 | 3 | CCOC(=O)C(C)Oc1ccc2c(c1)B(O)OC2 (stereo not drawn) | 2.8 | > 10
31 | 11.3 | CCOC(=O)C(CC)Oc1ccc2c(c1)B(O)OC2 (stereo not drawn) | 1.6 | > 10
32 | 5.49 | CCOC(=O)C(C)(C)Oc1ccc2c(c1)B(O)OC2 | 2.1 | > 10
33 | – | CCOC(=O)C(Oc1ccc2c(c1)B(O)OC2)c1ccccc1 (stereo not drawn) | 41.7 | –
34 | – | CCNC(=O)COc1ccc2c(c1)B(O)OC2 | 77.7 | –
35 | – | CC(C)(C)NC(=O)COc1ccc2c(c1)B(O)OC2 | > 100 | –
36 | – | CCCC(=O)COc1ccc2c(c1)B(O)OC2 | 30.8 | –
37 | – | CCC(=O)COc1ccc2c(c1)B(O)OC2 | 27.2 | –
38 | 8.25 | CCC(=O)C(C)Oc1ccc2c(c1)B(O)OC2 (stereo not drawn) | 2.5 | > 10
39 | 12.9 | CCCC(=O)C(CC)Oc1ccc2c(c1)B(O)OC2 (stereo not drawn) | 2.9 | > 10
40 | 2.09 | CC(=O)C(C)Oc1ccc2c(c1)B(O)OC2 (stereo not drawn) | 3.8 | > 10
41 | 0.37 | CC(=O)C(C)(C)Oc1ccc2c(c1)B(O)OC2 | 5 | > 10
42 | 3.76 | CCC(Oc1ccc2c(c1)B(O)OC2)C(C)=O (stereo not drawn) | 3.5 | > 10
43 | – | CCCC(Oc1ccc2c(c1)B(O)OC2)C(C)=O (stereo not drawn) | 31.4 | –
44 | 2.74 | CC(=O)C(Oc1ccc2c(c1)B(O)OC2)C(C)C (stereo not drawn) | 4.5 | > 10
45 | – | CC(C)CC(=O)COc1ccc2c(c1)B(O)OC2 | 67.6 | –
46 | – | CCC(O)C(C)Oc1ccc2c(c1)B(O)OC2 (stereo not drawn) | > 100 | –
47 | – | OB1OCc2ccccc21 [BENZOXABOROLE] | 22.1 | –
48 | 0.026 | N=C(N)c1ccc(OCCCCCOc2ccc(C(=N)N)cc2)cc1 [PENTAMIDINE] | – | –
49 | 0.005 | Cc1ccc(C(=O)Nc2ccc(S(=O)(=O)O)c3cc(S(=O)(=O)O)cc(S(=O)(=O)O)c23)cc1NC(=O)c1cccc(NC(=O)Nc2cccc(C(=O)Nc3cc(C(=O)Nc4ccc(S(=O)(=O)O)c5cc(S(=O)(=O)O)cc(S(=O)(=O)O)c45)ccc3C)c2)c1 [SURAMIN] | – | –
